Source: ChEMBL document CHEMBL4043167, “Identification of pyrazolopyrimidine arylsulfonamides as CC-chemokine receptor 4 (CCR4) antagonists” (Bioorg Med Chem, 2017)
≈ marks a conversion by molar mass, not a printed value. Calls of active or inactive are those of the source. The rule behind the calls is not given here.

Experiments:
[1] = Kinetic solubility of the compound by chemiluminescent nitrogen detection assay; assay type: physicochemical; conditions: read-out: Kinetic_solubility
[2] = Lipophilicity, log D of the compound by chromatographic analysis; assay type: physicochemical
How it was run: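 Chromatographic logD measured at pH 7.4 (chromlogD7.4).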

[3] = molecular target: T1, C-C chemokine receptor type 4 (Homo sapiens, UniProt P51679); experiment: Antagonist activity at human recombinant CCR4 receptor expressed in CHO cell membranes by [35S]GTPgammaS binding assay; assay type: functional
T1 sequence (P51679 whole entry): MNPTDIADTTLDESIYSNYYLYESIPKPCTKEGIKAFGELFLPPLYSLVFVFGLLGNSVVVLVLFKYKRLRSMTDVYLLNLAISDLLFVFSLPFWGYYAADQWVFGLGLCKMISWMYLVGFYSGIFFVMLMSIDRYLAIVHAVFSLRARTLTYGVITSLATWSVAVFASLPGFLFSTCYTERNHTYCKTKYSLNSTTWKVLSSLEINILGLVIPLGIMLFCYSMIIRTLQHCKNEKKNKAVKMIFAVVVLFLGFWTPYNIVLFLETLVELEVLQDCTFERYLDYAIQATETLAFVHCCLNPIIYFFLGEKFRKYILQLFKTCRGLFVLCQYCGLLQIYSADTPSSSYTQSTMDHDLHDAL

[4] = molecular target: T1, C-C chemokine receptor type 4; experiment: (§1) Antagonist activity at CCR4 receptor in human whole blood assessed as F-actin polymerization after 30 mins by FACS-based flow cytometric analysis; conditions: read-out: pA2 (converted)
[5] = Oral bioavailability in Beagle dog at 1 mg/kg by LCMS/MS method; assay type: ADME, organism-based, Canis lupus familiaris; conditions: in vivo
[6] = Half life in Beagle dog at 1 mg/kg by LCMS/MS method; assay type: ADME, organism-based, Canis lupus familiaris; conditions: in vivo
[7] = Oral bioavailability in Sprague Dawley (crl:CD(SD)) rat at 1 mg/kg by LCMS/MS method; assay type: ADME, organism-based; conditions: in vivo
How it was run: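 Rat given an oral dose of 1 mg/kg, with a 1 mg/kg IV dose for comparison; oral bioavailability calculated.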

[8] = Clearance in dog microsomes; assay type: ADME, Canis lupus familiaris, Microsome
[9] = Volume of distribution at steady state in Beagle dog at 1 mg/kg by LCMS/MS method; assay type: ADME, organism-based, Canis lupus familiaris; conditions: in vivo, read-out: Vdss
albumin = albumin (Homo sapiens, UniProt P02768); experiment: Binding affinity to HSA; assay type: ADME; conditions: human serum albumin (HSA), read-out: PB (converted)
Sequence of albumin (P02768 whole entry): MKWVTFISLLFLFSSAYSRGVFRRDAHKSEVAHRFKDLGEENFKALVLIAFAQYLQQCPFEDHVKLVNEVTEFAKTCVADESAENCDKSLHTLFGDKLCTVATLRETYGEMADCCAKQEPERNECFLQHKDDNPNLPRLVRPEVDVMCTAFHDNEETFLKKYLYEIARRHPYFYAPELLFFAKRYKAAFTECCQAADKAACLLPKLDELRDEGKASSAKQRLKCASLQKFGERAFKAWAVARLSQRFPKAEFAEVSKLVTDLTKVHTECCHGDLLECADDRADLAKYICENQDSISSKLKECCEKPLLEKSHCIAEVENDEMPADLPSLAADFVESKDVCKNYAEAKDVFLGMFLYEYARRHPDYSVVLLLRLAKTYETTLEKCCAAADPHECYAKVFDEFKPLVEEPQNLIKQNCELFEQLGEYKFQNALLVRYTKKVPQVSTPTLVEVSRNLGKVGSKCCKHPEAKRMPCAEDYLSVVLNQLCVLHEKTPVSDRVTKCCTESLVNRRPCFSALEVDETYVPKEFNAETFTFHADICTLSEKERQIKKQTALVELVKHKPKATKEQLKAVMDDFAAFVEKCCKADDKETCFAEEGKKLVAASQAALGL

Rattus norvegicus = experiment: Clearance in Sprague Dawley (crl:CD(SD)) rat at 1 mg/kg, iv by LCMS/MS method; assay type: ADME, organism-based; conditions: in vivo
How it was run: (§2)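 Rat given a single IV dose of 1 mg/kg; blood clearance, half-life and volume of distribution derived from the IV profile.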

[10] = Volume of distribution at steady state in Sprague Dawley (crl:CD(SD)) rat at 1 mg/kg, iv by LCMS/MS method; assay type: ADME, organism-based; conditions: in vivo, read-out: Vdss; how it was run: as §2
[11] = Half life in Sprague Dawley (crl:CD(SD)) rat at 1 mg/kg, iv by LCMS/MS method; assay type: ADME, organism-based; conditions: in vivo; how it was run: as §2
Canis familiaris = experiment: Clearance in Beagle dog at 0.5 mg/kg by LCMS/MS method; conditions: in vivo
[12] = Clearance in human microsomes; assay type: ADME, Microsome
[13] = Clearance in rat microsomes; assay type: ADME, Microsome
[14] = molecular target: T2, C-C chemokine receptor type 4 (Homo sapiens) (UniProt P51679); experiment: as §1
T2 sequence (whole entry): T1 sequence (P51679 whole entry)

Structure (SMILES) | solubility kinetic [1] [µM] | chromatographic logD [2] | IC50 [3] [µM] | other results
COc1ccc2c(cnn2C)c1NS(=O)(=O)c1cccc(Cl)c1Cl | 175 (≈ 67.6 µg/mL) | 5 | 10 | –
COc1nn(CC(N)=O)c2ncnc(NS(=O)(=O)c3cccc(Cl)c3Cl)c12 | ≥ 490 | 1.1 | 0.501 | –
COCCn1nc(OC)c2c(NS(=O)(=O)c3cccc(Cl)c3Cl)ncnc21 | ≥ 442 | 2.6 | 0.316 | –
COc1nn(C)c2nc(NCCN(C)C)nc(NS(=O)(=O)c3cccc(Cl)c3Cl)c12 | ≥ 444 | 1.4 | > 31.6 | –
COc1n[nH]c2ncnc(NS(=O)(=O)c3cccc(Cl)c3Cl)c12 | 402 (≈ 150 µg/mL) | 1.8 | 0.158 | –
COc1nn(C)c2ncnc(NS(=O)(=O)c3cccc(Cl)c3Cl)c12 | ≥ 581 | 2.4 | 0.0631 | Kb [4]: > 6.31 µM; bioavailability [5]: 100%; half-life [6]: 0.6 h; bioavailability [7]: 62%; CL [8]: 0.65 mL/min/g; Vd [9]: 0.3 L/kg; fraction unbound (albumin): 0.015; clearance (Rattus norvegicus): 2 mL/min/kg; Vd [10]: 0.3 L/kg; half-life [11]: 1.9 h; clearance (Canis familiaris): 4 mL/min/kg; CL [12]: < 0.53 mL/min/g; CL [13]: 0.58 mL/min/g
COc1nn(C)c2nc(NC3COC3)nc(NS(=O)(=O)c3cccc(Cl)c3Cl)c12 | ≥ 712 | 2.2 | 10 | –
CCNc1nc(NS(=O)(=O)c2cccc(Cl)c2Cl)c2c(OC)nn(C)c2n1 | 219 (≈ 94.5 µg/mL) | 4.2 | 0.251 | –
COc1nn(CC(=O)O)c2ncnc(NS(=O)(=O)c3cccc(Cl)c3Cl)c12 | ≥ 483 | 0.8 | 0.2 | –
COc1nn(C)c2cccc(NS(=O)(=O)c3cccc(Cl)c3Cl)c12 | 80 (≈ 30.9 µg/mL) | 6.5 | 0.794 | –
COc1nn(C)c2ncnc(NS(=O)(=O)c3ccc(Cl)s3)c12 | ≥ 538 | 1.6 | 0.0794 | Kb [4]: > 6.31 µM; fraction unbound (albumin): 0.023
CNc1nc(NS(=O)(=O)c2cccc(Cl)c2Cl)c2c(OC)nn(C)c2n1 | 376 (≈ 157 µg/mL) | 3.2 | 0.0794 | –
COc1cccc2c1c(NS(=O)(=O)c1cccc(Cl)c1Cl)nn2C | 288 (≈ 111 µg/mL) | – | – | pA2 [14]: inactive; bioavailability [7]: 24%; fraction unbound (albumin): 0.023; clearance (Rattus norvegicus): 17 mL/min/kg; Vd [10]: 0.5 L/kg; half-life [11]: 1.2 h
COc1ccc(COc2nc(Br)cnc2NS(=O)(=O)c2ccc(C)cc2)cc1OCCN(C)C | 309 (≈ 170 µg/mL) | 3.1 | – | –
O=S(=O)(Nc1ncnc2[nH]nc(O)c12)c1cccc(Cl)c1Cl | ≥ 234 | 0.8 | 15.8 | –
COc1nn(CCN(C)C)c2ncnc(NS(=O)(=O)c3cccc(Cl)c3Cl)c12 | 358 (≈ 159 µg/mL) | 1.6 | 3.98 | –
COc1nn(C)c2nc(N(C)C)nc(NS(=O)(=O)c3cccc(Cl)c3Cl)c12 | ≥ 626 | 4 | 0.631 | –
COc1nn(C)c2nc(C)nc(NS(=O)(=O)c3cccc(Cl)c3Cl)c12 | ≥ 557 | 3.4 | 0.631 | –
CNC(=O)Cn1nc(OC)c2c(NS(=O)(=O)c3cccc(Cl)c3Cl)ncnc21 | ≥ 509 | 1.3 | 0.631 | –
CCn1[nH]c2ncnc(NS(=O)(=O)c3cccc(Cl)c3Cl)c2c1=O | ≥ 383 | 1.2 | > 31.6 | –
COc1nn(C2COC2)c2ncnc(NS(=O)(=O)c3cccc(Cl)c3Cl)c12 | 142 (≈ 61.1 µg/mL) | 2.1 | 0.251 | –

More lines, main results first:

solubility kinetic [1] [µM] | chromatographic logD [2] | IC50 [3] [µM] | Structure (SMILES) | other results
≥ 310 | 1.7 | 12.6 | Cn1ncc2c(NS(=O)(=O)c3cccc(Cl)c3Cl)ccnc21 | –
≥ 438 | 2.3 | 0.794 | CCOc1n[nH]c2ncnc(NS(=O)(=O)c3cccc(Cl)c3Cl)c12 | –
404 (≈ 168 µg/mL) | 4.5 | 0.251 | COc1nn(C(C)C)c2ncnc(NS(=O)(=O)c3cccc(Cl)c3Cl)c12 | –
≥ 463 | 2.3 | 0.794 | COCCOc1nn(C)c2ncnc(NS(=O)(=O)c3cccc(Cl)c3Cl)c12 | –
≥ 551 | 5.2 | 3.16 | COc1nn(C)c2nc(NC(C)C)nc(NS(=O)(=O)c3cccc(Cl)c3Cl)c12 | –
124 (≈ 44.2 µg/mL) | 4.6 | 2 | Cn1nc(NS(=O)(=O)c2cccc(Cl)c2Cl)c2ccccc21 | –
148 (≈ 61.9 µg/mL) | 1.9 | 0.794 | COc1nc(NS(=O)(=O)c2cccc(Cl)c2Cl)c2c(OC)nn(C)c2n1 | –
≥ 649 | 2.4 | 0.316 | COc1nn(C)c2nc(N)nc(NS(=O)(=O)c3cccc(Cl)c3Cl)c12 | –
476 (≈ 171 µg/mL) | 1.7 | 1.26 | Cn1ncc2c(NS(=O)(=O)c3cccc(Cl)c3Cl)ncnc21 | –
≥ 441 | 3.3 | 7.94 | COCCNc1nc(NS(=O)(=O)c2cccc(Cl)c2Cl)c2c(OC)nn(C)c2n1 | –
170 (≈ 60.6 µg/mL) | 3.2 | 3.16 | Cn1ncc2c(NS(=O)(=O)c3cccc(Cl)c3Cl)cccc21 | –
